Experimental findings from ChEMBL document CHEMBL1933058, “5-(2-amino-pyrimidin-4-yl)-1H-pyrrole and 2-(2-amino-pyrimidin-4-yl)-1,5,6,7-tetrahydro-pyrrolo[3,2-c]pyridin-4-one derivatives as new classes of selective and orally available Polo-like kinase 1 inhibitors” (Bioorg Med Chem Lett, 2012) are described below.

Calls of active or inactive are those of the source.

Series [1] concerns the target Serine/threonine-protein kinase PLK3 (Homo sapiens, UniProt Q9H4B4). Description: Inhibition of PLK3.
Series [2] addresses Protein-tyrosine kinase 6 (Homo sapiens, UniProt Q13882). Description: Inhibition of BRK.
Series [3] addresses Cyclin-dependent kinase 1/cyclin B1 (Homo sapiens, UniProt P06493). Description: Inhibition of CDK1/cyclin B. The class given is protein-complex assay.
The target in series [4] is Cyclin-dependent kinase 5 activator 1 (Homo sapiens, UniProt Q15078). Description: Inhibition of CDK5/P25.
Series [5] addresses Mitogen-activated protein kinase 1 (Homo sapiens, UniProt P28482). Description: Inhibition of ERK2.
A further series addresses Insulin receptor (Homo sapiens, UniProt P06213). Description: Inhibition of IR.
Series [6] deals with Tyrosine-protein kinase JAK2 (Homo sapiens, UniProt O60674). Description: Inhibition of JAK2.
Tyrosine-protein kinase JAK2, sequence (O60674 whole entry): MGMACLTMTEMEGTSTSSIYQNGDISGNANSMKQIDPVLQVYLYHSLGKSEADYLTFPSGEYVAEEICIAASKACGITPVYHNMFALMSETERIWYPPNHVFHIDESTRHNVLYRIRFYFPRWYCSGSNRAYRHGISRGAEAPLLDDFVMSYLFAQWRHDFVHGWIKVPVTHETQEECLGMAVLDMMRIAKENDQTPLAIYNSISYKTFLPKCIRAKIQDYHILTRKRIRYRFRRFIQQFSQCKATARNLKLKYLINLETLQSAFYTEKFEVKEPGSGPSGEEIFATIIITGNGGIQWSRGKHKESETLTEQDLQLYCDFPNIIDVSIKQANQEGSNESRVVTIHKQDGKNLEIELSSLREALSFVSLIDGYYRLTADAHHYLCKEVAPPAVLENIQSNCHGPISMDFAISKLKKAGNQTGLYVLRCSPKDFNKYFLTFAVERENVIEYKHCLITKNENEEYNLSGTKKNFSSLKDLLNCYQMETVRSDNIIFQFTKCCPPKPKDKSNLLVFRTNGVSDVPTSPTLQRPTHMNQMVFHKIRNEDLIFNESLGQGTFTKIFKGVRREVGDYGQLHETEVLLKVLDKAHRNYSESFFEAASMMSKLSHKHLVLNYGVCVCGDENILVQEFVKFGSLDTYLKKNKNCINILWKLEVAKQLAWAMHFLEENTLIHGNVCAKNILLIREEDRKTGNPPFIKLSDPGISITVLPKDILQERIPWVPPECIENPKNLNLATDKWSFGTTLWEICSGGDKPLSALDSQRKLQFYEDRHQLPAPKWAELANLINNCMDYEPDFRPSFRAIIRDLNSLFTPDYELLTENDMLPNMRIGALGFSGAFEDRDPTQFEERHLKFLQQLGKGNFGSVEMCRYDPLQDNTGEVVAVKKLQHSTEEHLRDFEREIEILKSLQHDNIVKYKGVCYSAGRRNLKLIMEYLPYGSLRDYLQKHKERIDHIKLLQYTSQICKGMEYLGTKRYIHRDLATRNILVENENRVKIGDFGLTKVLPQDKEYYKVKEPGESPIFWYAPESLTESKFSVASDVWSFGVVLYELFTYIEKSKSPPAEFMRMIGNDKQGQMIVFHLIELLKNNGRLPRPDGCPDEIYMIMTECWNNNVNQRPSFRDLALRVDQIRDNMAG
For series [7], the target named is Serine/threonine-protein kinase Nek6 (Homo sapiens, UniProt Q9HC98). Description: Inhibition of NEK6.
Series [8] deals with Serine/threonine-protein kinase PAK 4 (Homo sapiens, UniProt O96013). Description: Inhibition of PAK4.
Serine/threonine-protein kinase PAK 4, sequence (O96013 whole entry): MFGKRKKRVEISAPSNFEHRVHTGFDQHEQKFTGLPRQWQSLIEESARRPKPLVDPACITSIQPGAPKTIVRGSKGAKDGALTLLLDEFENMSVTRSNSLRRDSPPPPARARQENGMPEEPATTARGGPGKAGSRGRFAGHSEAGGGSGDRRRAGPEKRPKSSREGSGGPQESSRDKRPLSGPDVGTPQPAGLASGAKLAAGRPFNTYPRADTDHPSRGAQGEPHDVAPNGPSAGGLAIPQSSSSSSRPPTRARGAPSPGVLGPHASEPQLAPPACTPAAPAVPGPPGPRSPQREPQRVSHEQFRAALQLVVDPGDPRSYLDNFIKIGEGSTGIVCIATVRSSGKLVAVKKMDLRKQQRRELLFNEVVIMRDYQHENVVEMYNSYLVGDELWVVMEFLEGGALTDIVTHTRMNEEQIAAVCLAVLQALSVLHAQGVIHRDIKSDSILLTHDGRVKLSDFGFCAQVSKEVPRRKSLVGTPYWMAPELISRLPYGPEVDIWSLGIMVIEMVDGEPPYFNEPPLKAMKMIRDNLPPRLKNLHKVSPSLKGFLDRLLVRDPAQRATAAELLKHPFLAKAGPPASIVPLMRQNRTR
Series [9] concerns the target cAMP-dependent protein kinase catalytic subunit alpha (Homo sapiens, UniProt P17612). Description: Inhibition of PKAalpha.
Series [10] deals with Protein kinase C beta type (Homo sapiens, UniProt P05771). Description: Inhibition of PKCbeta.
Series [11] in a line: Inhibition of SULU1.
Another series concerns A-375. Description: Antiproliferative activity against human A375 cells. The class given is functional, cell-based.
The subject of a further series is MDA-MB-468. Description: Antiproliferative activity against human MDA-MB-468 cells. In kind it is functional, cell-based.
Another series concerns MOLM-13. Description: Antiproliferative activity against human MOLM13 cells. The class given is functional, cell-based.
In series [12] the test system is A2780. Description: Cell cycle arrest in human A2780 cells assessed as accumulation at G2/M phase at 0.05 to 5 uM after 24 hrs by FACS analysis. The class given is functional, cell-based. In short, it runs like this: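 A2780 cells were exposed for 24 h to 0.05, 0.5 or 5 µM. Cell-cycle distribution was read by flow cytometry (FACS), scoring G2-M accumulation. Nocodazole-treated cells served as positive control.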

Series [13] relates to A2780. Description: Cell cycle arrest in human A2780 cells assessed as increase of phospho Ser10 histone H3 level after 24 hrs by Western blotting analysis. In kind it is functional, cell-based. In short, it runs like this:
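A2780 cells were treated for 24 h at 0.05, 0.5 and 5 µM, with nocodazole as positive control. Lysates were immunoblotted for pSer10 histone H3, pThr199 nucleophosmin, cyclin B1, cyclin A, PARP cleavage and caspase 3 activation.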
(Immunoblotting shows a protein as a band on a membrane.)

The subject of series [14] is A2780. Description: Cell cycle arrest in human A2780 cells assessed as increase of phospho Ser10 histone H3 level at 0.05 to 5 uM after 1 hr by Western blotting analysis. The class given is functional, cell-based. In short, it runs like this: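 A2780 cells got 1 h exposure at 0.05, 0.5 and 5 µM, with nocodazole-treated cells as comparator. Western blot was used to probe the PLK1 substrate marker pSer46 TCTP and the mitotic marker pSer10 histone H3.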

The test system of a further series is Caco-2. Description: Apparent permeability across human Caco2 cells. The class given is ADME, cell-based.
Series [15] in a line: Intrinsic clearance in human liver microsomes at 1 uM. The note with it: read-out: CLH. In kind it is ADME, Microsome. A general note: Microsomes from liver hold many membrane-bound enzymes, among them those of drug oxidation.
Series [16] in a line: Clearance in Nu/Nu Balb Harlan mouse at 10 mg/kg, iv. In kind it is ADME, organism-based. Also noted: dose 10 mg/kg, route intravenous. The note with it: in vivo. A digest of the protocol: (§1)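 Male Balb Nu/Nu mice (Harlan) received a single 10 mg/kg intravenous dose, n = 3 animals per study. Vehicle was either trifluoroacetate salt in dextrose or free base in 50% PEG 400/glucosate, depending on compound. Parameters were reported as mean ± standard deviation.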

Series [17] in a line: Half life in Nu/Nu Balb Harlan mouse at 10 mg/kg, iv. The class given is ADME, organism-based. The arrangement: dose 10 mg/kg, route intravenous. Conditions: in vivo. A digest of the protocol: as §1
Series [18] in a line: Cmax in Nu/Nu Balb Harlan mouse at 10 mg/kg, po. The class given is ADME, organism-based. The arrangement: dose 10 mg/kg, route oral. Conditions: in vivo.
A short description of series [19]: Oral bioavailability in Nu/Nu Balb Harlan mouse at 10 mg/kg. The class given is ADME, organism-based. The note with it: in vivo.

Serine/threonine-protein kinase PLK3, sequence (Q9H4B4 whole entry): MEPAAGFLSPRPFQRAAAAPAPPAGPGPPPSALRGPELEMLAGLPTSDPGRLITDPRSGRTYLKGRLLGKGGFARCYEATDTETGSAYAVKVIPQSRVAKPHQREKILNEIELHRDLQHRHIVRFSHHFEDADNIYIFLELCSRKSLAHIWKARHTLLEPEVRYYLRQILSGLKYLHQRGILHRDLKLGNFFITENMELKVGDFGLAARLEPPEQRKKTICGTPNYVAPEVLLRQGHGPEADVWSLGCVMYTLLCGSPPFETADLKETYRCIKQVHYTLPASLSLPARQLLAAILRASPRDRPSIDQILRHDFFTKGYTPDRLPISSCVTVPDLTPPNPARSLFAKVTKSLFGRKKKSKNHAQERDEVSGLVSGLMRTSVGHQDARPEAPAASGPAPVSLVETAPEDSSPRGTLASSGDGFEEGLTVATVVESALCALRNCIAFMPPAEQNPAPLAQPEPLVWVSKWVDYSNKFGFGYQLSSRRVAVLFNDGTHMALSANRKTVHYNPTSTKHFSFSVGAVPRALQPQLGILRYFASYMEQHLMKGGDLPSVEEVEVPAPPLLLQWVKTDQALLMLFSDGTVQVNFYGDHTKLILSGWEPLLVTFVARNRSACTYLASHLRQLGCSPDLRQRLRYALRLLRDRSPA
Insulin receptor, sequence (P06213 28-758 limits assumed): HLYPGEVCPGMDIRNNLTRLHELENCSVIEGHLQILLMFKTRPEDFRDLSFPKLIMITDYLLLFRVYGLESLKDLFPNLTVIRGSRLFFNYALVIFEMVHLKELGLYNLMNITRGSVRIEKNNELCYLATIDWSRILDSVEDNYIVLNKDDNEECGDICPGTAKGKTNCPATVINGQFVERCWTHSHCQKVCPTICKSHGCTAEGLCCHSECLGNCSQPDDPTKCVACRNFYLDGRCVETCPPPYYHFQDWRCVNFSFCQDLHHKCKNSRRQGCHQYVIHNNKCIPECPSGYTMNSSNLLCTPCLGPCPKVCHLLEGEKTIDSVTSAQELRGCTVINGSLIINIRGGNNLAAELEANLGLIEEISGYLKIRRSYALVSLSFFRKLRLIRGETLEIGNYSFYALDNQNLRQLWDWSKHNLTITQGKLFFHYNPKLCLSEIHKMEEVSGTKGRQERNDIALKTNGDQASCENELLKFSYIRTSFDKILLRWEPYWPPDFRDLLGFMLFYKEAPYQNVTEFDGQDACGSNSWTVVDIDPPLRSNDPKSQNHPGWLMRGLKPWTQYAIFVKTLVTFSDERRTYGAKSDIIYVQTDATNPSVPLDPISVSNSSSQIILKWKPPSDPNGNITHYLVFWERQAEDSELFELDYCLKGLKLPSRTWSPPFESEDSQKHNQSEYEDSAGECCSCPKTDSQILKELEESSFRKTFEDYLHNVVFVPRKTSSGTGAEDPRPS
Insulin receptor, sequence (P06213 763-1382 limits assumed): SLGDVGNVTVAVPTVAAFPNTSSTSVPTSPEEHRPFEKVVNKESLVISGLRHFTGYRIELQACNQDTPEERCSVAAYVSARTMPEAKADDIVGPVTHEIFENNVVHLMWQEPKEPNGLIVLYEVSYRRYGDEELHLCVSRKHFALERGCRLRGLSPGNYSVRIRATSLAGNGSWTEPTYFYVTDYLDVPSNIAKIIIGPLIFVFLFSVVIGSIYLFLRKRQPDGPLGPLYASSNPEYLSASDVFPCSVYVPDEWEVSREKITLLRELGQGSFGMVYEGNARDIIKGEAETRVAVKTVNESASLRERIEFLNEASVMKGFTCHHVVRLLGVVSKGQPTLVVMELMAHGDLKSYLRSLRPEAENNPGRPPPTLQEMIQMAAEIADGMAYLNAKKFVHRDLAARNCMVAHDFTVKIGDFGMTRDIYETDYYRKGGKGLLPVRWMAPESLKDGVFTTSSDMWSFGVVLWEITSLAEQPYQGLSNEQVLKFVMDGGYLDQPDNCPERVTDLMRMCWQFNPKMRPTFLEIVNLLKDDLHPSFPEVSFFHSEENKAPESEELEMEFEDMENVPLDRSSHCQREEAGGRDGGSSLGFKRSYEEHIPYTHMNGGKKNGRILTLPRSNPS
Cyclin-dependent kinase 1/cyclin B1, sequence (P06493 whole entry): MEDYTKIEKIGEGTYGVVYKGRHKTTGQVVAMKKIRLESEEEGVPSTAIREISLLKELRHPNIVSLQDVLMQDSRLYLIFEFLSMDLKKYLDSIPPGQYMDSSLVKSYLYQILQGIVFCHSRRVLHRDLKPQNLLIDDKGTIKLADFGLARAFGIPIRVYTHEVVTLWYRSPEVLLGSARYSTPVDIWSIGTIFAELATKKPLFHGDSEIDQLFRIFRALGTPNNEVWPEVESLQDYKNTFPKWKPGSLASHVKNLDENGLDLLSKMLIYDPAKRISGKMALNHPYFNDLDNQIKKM
Cyclin-dependent kinase 1/cyclin B1, sequence (P14635 whole entry, further chain): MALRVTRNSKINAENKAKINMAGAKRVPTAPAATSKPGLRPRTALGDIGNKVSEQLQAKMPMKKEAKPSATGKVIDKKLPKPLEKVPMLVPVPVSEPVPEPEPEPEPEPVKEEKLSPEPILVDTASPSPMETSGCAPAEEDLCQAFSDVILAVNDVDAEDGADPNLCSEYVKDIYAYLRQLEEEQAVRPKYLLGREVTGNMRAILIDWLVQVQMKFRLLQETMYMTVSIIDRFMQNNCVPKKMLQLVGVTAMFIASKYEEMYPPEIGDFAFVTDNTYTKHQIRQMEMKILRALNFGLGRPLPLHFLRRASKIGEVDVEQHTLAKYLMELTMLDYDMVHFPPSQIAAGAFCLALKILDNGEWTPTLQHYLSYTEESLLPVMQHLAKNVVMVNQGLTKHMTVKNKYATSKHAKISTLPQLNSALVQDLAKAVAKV
Mitogen-activated protein kinase 1, sequence (P28482 whole entry): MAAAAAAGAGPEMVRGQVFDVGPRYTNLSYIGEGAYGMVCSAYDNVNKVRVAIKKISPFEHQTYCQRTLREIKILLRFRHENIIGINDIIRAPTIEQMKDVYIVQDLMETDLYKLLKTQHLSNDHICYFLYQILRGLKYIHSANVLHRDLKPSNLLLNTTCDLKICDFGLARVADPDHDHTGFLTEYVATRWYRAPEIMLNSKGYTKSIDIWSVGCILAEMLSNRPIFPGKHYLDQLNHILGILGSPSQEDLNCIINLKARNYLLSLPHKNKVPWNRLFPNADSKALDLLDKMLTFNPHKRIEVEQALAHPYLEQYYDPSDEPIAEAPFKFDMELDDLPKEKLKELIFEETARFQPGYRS

In the case of `CN1CCN(c2ccc(OC(F)(F)F)c(Nc3nccc(-c4cc5c(n4C)CCNC5=O)n3)c2)CC1`, the IC50 (in series [1]; in series [2]; in series [3]; in series [4]; in series [5]; against Insulin receptor) was above 10 µM each time. For the same compound, the IC50 in series [6], in [7], in series [8], in series [9], in [10] and in [11] was above 10 µM each time. Further, the IC50 in the series on A-375 is 0.027 µM; in the series with MDA-MB-468, 0.041 µM; in the series with MOLM-13 it was 0.021 µM. Moreover, the outcome in the series with A2780 [12] and with A2780 [14] was Active. Further, in the series with A2780 [13], the Activity entry was “Dose-dependent effect”. In addition, the Papp entry in the series with Caco-2 is recorded as “permeable”. For the same compound, in [15], the CLint scaled at 1 µM was found to be 16.5 mL/min/kg. Also, the clearance in series [16] amounted to 66.4 mL/min/kg. For the same compound, the half-life in series [17] was 31.2 min. Moreover, in series [18], the concentration peaked (Cmax) at 760 nM. Besides, the bioavailability in series [19] was 52%.

As a reminder, the IC50 is the concentration that inhibits the measured activity by half. The low end stands for greater potency in that assay, the high end for weaker potency in that assay. Usually clearance stands for the volume of plasma or blood freed of the substance per unit of time. Read a high clearance as a high capacity for elimination. Usually half-life stands for the time needed for the level to fall by half in the phase considered. Usually Cmax stands for the maximum level reached in the sampled fluid or tissue. What is called bioavailability is dose-corrected exposure relative to a reference, in per cent.
